Reference: ChEMBL document CHEMBL1177730, “Bivalent diketopiperazine-based tropomysin receptor kinase C (TrkC) antagonists” (J Med Chem, 2010)
Active and inactive are the calls of the source. The calls are words filed in the database; no cut-off is given here.

Experiments:
[1] = biological target: Insulin-like growth factor 1 receptor (Homo sapiens) (UniProt P08069); experiment: Binding affinity to human IGF1R expressed in mouse NIH/3T3 cells by FACS analysis; assay type: cell-based; settings: NIH3T3
Sequence of Insulin-like growth factor 1 receptor (Homo sapiens) (P08069 31-736 limits assumed): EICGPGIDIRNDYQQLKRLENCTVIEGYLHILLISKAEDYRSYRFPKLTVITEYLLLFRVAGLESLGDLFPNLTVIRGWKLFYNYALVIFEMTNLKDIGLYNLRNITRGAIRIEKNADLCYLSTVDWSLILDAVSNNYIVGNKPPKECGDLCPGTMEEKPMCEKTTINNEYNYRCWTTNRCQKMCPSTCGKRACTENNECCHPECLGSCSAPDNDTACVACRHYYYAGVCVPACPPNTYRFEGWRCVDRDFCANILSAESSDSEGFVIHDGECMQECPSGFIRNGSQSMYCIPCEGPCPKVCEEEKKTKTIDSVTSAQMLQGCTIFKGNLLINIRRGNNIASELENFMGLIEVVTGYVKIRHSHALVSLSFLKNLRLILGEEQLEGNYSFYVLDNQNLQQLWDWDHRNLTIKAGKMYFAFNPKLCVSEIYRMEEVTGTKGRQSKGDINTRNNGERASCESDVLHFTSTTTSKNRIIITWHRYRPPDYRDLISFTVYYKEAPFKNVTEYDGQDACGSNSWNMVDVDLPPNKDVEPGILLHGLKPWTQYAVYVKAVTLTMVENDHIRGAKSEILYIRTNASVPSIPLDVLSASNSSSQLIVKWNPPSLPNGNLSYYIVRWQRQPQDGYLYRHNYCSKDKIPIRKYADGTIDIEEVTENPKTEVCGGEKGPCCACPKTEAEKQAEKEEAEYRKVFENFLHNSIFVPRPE
Sequence of Insulin-like growth factor 1 receptor (Homo sapiens) (P08069 741-1367 limits assumed): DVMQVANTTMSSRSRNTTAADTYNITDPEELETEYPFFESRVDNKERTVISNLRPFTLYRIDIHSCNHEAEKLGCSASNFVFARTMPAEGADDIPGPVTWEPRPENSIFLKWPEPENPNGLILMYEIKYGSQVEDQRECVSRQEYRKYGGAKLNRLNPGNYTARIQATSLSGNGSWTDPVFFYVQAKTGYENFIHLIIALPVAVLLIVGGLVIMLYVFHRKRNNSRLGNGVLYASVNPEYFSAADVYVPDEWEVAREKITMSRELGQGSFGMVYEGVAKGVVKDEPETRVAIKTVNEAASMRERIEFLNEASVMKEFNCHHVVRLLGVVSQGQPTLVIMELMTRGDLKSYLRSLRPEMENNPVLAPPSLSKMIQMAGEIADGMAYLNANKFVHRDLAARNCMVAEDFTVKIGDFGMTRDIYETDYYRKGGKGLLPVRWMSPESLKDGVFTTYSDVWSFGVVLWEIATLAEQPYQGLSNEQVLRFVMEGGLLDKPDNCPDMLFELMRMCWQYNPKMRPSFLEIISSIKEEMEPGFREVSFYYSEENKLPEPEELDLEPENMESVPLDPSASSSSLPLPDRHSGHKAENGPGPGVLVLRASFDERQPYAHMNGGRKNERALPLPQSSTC

[2] = biological target: NT-3 growth factor receptor (Homo sapiens) (UniProt Q16288); experiment: Antagonist activity at human TrkC expressed in mouse NIH/3T3 cells assessed as decrease in NT3-induced TrkC-pTyr level at 20 uM after 20 mins by Western blotting; assay type: functional, cell-based; set-up: scale not given: the % may be the effect or the level left; settings: NIH3T3
Sequence of NT-3 growth factor receptor (Homo sapiens) (Q16288 32-839 limits assumed): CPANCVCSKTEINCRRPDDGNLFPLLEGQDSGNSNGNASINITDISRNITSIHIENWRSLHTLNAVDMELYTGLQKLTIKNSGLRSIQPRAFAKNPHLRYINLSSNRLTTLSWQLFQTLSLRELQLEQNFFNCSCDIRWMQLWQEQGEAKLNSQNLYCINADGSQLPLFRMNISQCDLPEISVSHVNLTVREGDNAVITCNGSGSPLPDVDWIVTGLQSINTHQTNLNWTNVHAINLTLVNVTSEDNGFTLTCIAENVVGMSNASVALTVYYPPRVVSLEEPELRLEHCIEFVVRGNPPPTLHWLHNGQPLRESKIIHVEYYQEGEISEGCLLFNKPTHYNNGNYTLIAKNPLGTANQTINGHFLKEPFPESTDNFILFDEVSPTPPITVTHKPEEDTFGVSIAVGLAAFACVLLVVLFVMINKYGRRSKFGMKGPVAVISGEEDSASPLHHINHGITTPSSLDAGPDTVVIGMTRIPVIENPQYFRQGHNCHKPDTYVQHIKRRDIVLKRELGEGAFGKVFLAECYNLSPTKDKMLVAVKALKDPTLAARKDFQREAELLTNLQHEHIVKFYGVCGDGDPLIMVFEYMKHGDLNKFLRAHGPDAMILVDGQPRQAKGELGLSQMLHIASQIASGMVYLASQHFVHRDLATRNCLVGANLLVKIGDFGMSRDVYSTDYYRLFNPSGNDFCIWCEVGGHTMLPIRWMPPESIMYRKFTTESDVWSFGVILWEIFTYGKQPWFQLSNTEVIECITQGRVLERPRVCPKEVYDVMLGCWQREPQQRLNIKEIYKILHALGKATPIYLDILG
Procedure, shortened: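 NIH3T3-TrkC cells were exposed to NT-3 (2 nM) ± compound (20 μM) for 20 min. Detergent lysates were Western blotted with anti-pTyr mAb 4G10 and anti-phospho-MAPK, then re-blotted for actin to normalise loading. Bands were quantified by densitometry.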

[3] = biological target: NT-3 growth factor receptor (Homo sapiens) (UniProt Q16288); experiment: Antagonist activity at human TrkC expressed in mouse NIH/3T3 cells assessed as inhibition of NT3-induced cytoprotection at 20 uM by MTT assay relative to NT3; assay type: functional, cell-based; settings: NIH3T3
Procedure, shortened: (§1)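 Survival of NIH-3T3 cells expressing TrkA, TrkC or IGF-1R was measured by MTT in serum-free medium. Medium held the matching growth factor (NGF for TrkA, NT-3 for TrkC, IGF-1 for IGF-1R) at optimal 10 nM or sub-optimal 0.2 nM, ± compound at 20 μM. Survival was expressed relative to optimal growth factor-mediated survival (100%); average ± sd.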

[4] = biological target: High affinity nerve growth factor receptor (Homo sapiens) (UniProt P04629); experiment: Binding affinity to human TrkA expressed in mouse NIH/3T3 cells by FACS analysis; assay type: cell-based; settings: NIH3T3
Sequence of High affinity nerve growth factor receptor (Homo sapiens) (P04629 33-796 limits assumed): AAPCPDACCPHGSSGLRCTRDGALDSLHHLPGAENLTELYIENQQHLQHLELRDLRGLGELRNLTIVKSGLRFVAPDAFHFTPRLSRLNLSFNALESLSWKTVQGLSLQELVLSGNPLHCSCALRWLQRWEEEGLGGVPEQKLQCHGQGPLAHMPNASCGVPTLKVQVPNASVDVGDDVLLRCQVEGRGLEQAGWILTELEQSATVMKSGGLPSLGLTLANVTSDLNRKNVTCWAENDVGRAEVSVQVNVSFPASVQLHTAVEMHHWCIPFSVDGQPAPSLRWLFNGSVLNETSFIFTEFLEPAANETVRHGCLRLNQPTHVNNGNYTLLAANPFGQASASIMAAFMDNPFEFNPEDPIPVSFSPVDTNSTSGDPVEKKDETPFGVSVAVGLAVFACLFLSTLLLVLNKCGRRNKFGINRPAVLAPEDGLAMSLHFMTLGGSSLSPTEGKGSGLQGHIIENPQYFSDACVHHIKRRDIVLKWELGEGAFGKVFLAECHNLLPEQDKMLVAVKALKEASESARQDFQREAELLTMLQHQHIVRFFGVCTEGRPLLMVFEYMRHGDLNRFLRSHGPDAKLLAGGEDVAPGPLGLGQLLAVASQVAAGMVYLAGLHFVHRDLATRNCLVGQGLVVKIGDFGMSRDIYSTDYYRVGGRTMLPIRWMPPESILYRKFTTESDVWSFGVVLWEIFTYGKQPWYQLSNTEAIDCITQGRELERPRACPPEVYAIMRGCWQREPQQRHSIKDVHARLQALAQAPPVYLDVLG
Procedure, shortened: (§2)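 Stably transfected NIH-3T3 cells expressing the indicated receptor were incubated at 4 °C with biotin-tagged ligand (50 μM), then with fluorescein-avidin. After washing, cells were analysed by flow cytometry. Background mean channel fluorescence of NIH-IGF-1R cells was subtracted to give specific binding. Mean ± SEM, n = 3 independent experiments.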

[5] = biological target: Tumor necrosis factor receptor superfamily member 16 (p75NTR, NGFR) (Homo sapiens) (UniProt P08138); experiment: Binding affinity to human p75 expressed in mouse NIH/3T3 cells by FACS analysis; settings: NIH3T3
Sequence of Tumor necrosis factor receptor superfamily member 16 (p75NTR, NGFR) (Homo sapiens) (P08138 whole entry, looked up): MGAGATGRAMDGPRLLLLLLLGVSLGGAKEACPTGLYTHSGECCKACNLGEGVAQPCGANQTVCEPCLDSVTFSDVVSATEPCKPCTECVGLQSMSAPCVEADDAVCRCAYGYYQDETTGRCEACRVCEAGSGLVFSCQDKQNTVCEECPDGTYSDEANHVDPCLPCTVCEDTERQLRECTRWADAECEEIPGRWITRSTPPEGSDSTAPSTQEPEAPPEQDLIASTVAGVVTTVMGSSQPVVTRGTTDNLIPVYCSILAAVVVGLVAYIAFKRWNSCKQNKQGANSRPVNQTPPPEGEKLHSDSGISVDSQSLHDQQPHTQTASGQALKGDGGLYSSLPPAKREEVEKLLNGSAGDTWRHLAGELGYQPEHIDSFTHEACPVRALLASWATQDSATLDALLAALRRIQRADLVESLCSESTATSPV

[6] = biological target: NT-3 growth factor receptor (Homo sapiens) (UniProt Q16288); experiment: Binding affinity at human TrkC expressed in mouse NIH/3T3 cells by FACS analysis; assay type: cell-based; settings: NIH3T3; procedure, shortened: as §2
NIH3T3 = experiment: Cytotoxicity against mouse NIH/3T3 cells by MTT assay; assay type: cell-based
[7] = biological target: Insulin-like growth factor 1 receptor (Homo sapiens) (UniProt P08069); experiment: Antagonist activity at human IGF1R expressed in mouse NIH/3T3 cells assessed as decrease in IGF-induced tyrosin phosphorylation at 20 uM after 20 mins by Western blotting; assay type: functional, cell-based; settings: NIH3T3
[8] = biological target: High affinity nerve growth factor receptor (Homo sapiens) (UniProt P04629); experiment: Antagonist activity at human TrkA expressed in mouse NIH/3T3 assessed as inhibition of NGF-induced cytoprotection at 20 uM by MTT assay relative to NGF; assay type: functional, cell-based; settings: NIH3T3; procedure, shortened: as §1
[9] = biological target: Insulin-like growth factor 1 receptor (Homo sapiens) (UniProt P08069); experiment: Antagonist activity at human IGF1R expressed in mouse NIH/3T3 cells assessed as inhibition of IGF-induced cytoprotection at 20 uM by MTT assay relative to IGF; assay type: functional, cell-based; settings: NIH3T3; procedure, shortened: as §1
[10] = biological target: High affinity nerve growth factor receptor (Homo sapiens) (UniProt P04629); experiment: Antagonist activity at human TrkA expressed in mouse NIH/3T3 cells assessed as decrease in NGF-induced tyrosin phosphorylation at 20 uM after 20 mins by Western blotting; assay type: functional, cell-based; settings: NIH3T3

Activity [1]: inactive | Activity [2]: 40% | inhibition [3]: 30% | Activity [4]: inactive | Activity [6]: Active | Activity [7]: inactive | inhibition [8]: inactive | inhibition [9]: inactive | Activity [10]: inactive
Compound: CN1C(=O)CN([C@@H](CCCCN)C(=O)NCCCCCCCCCCC(=O)N2CCN(c3nc(NCCCC[C@@H]4SC[C@@H]5NC(=O)N[C@@H]54)nc(N4CCN(C(=O)[C@H](CCCCN)N5CC(=O)N(C)[C@@H](CCC(=O)O)C5=O)CC4)n3)CC2)C(=O)[C@@H]1CCC(=O)O
Activity [5]: inactive | Activity (NIH3T3): Non-toxic
